Screens deposited in PubChem BioAssay by The Scripps Research Institute Molecular Screening Center.
Rows were chosen to be rich in hits. Some 3.5% of all compounds tested hit in one or more screens of this group.
ABHD4 inh: inhibitors of mouse ABHD4. inhibition, % at 8.92 µM. purified mABHD4, FP-Rh probe fluorescence polarization. Q8VD66. hit rate 0.54% among 370,000;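 active means inhibition exceeding the mean over every tested compound plus 3 SD, cut at about 30% in these data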
Target sequence (Q8VD66 whole entry, looked up): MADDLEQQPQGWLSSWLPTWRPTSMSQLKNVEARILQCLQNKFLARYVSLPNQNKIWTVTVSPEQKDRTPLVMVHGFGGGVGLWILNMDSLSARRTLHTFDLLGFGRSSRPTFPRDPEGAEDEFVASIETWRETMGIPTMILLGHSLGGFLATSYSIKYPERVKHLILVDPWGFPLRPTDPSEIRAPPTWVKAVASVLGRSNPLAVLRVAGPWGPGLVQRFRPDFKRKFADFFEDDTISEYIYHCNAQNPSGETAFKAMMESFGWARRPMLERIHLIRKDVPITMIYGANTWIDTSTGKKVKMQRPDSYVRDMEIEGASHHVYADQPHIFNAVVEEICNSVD
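Assay system: mouse ABHD4 enzyme, wild type / Also added: fluorescent activity-based probe FP-Rh / Doses: single nominal dose of 8.92 µM, 0.89% DMSO final / Timing: 45 min compound pre-incubation plus 60 min probe step, 25 °C / Signal: FP readout, ex 525 nm / em 598 nm / Control set: S159A mutant/DMSO as 100%, compound-well median as 0%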
rCAG binder: molecules binding r(CAG) RNA repeats. r(CAG) RNA repeat, TO-PRO-1 dye displacement fluorescence. inhibition, % at 3 µM. hit rate 1.3% among 370,000;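 active means inhibition above the plate cutoff, the mean of all test compounds on that plate plus 3 SD, cut at about 35% in these data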;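 further: higher means more dye released from RNA so lower well fluorescence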
SIAE primary: inhibitors of human sialic acid acetylesterase SIAE; SIAE FP-Rh probe binding, fluorescence polarization; Q9HAT2; inhibition, % at 9.66 µM; hit rate 0.69% among 370,000;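 active means inhibition above a cutoff: mean of compounds within the control limits plus 3 SD of those, cut at about 17% in these data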
PRMT1 FP inh: inhibitors of human PRMT1. recombinant PRMT1, activity-based probe fluorescence polarization. inhibition, % at 2.79 µM. AID 652257. hit rate 1.3% among 370,000;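 active means inhibition above about 21% made by adding two undisclosed values, limit read from the data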
Target sequence (Q99873 whole entry, looked up): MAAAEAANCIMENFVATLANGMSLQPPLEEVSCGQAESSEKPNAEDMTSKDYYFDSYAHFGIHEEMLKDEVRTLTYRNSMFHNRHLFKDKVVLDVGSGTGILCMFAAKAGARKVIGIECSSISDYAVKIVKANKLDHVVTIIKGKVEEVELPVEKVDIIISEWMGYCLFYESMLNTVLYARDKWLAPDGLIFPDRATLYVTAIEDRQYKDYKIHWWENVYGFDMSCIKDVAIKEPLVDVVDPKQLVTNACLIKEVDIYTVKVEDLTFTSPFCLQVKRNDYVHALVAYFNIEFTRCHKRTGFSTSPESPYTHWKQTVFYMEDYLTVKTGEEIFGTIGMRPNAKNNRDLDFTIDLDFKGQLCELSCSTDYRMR
TCR CD3 inh: inhibitors of human TCR-CD3 interaction; TAMRA-labeled TCR probe fluorescence, biochemical; inhibition, % at 9.4 µM; hit rate 0.37% among 360,000;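 further: recombinant mutant TCR 2C K166C tagged with TAMRA read by polarization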
HTRA1 inhibitor: HTRA1 (human) protease inhibition; Q92743; AID 504803; hit rate 0.5% among 340,000; recombinant HTRA1, FP-rhodamine activity-based probe, fluorescence polarization; inhibition, % at 5.96 µM; in the data active means inhibition above about 36%
BSA TAMRA ctr: BSA probe counter-screen for TCR-CD3 inhibitors | TAMRA-labeled BSA probe fluorescence counterscreen | inhibition, % at 9.4 µM | hit rate 10% among 1,200 | shares compounds with TCR CD3 inh; in the data active means inhibition above about 23%
TCR-CD3 conf: TCR-CD3 interaction inhibition, confirmation. hit rate 48% among 1,200. AID 652036. inhibition, % at 9.4 µM. TAMRA-labeled TCR probe fluorescence binding assay. shares compounds with TCR CD3 inh
rCAG binder conf: r(CAG) RNA repeat binding, confirmation; shares compounds with rCAG binder; TO-PRO-1 dye displacement fluorescence; inhibition, % at 3 µM; hit rate 70% among 4,300; AID 652065;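 active means inhibition above a per-plate cutoff, the mean inhibition of sample wells plus 3 SD, cut at about 35% in these data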;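 further: loss of TO-PRO-1 fluorescence as compound displaces dye from 1x1 AA loop RNA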
dCAG dye counter: DNA CAG dye complex inhibition counter-screen; shares compounds with rCAG binder; d(CAG) DNA oligo TO-PRO-1 dye displacement, fluorescence; inhibition, % at 3 µM; hit rate 94% among 4,300; AID 652068;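 active means inhibition above its plate's cutoff, the mean test-well inhibition plus 3 SD, cut at about 4.8% in these data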;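 further: hits displace the dye from DNA and so lower well fluorescence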
Numbers stand for hits; n = inactive; x = no result shown. Unless noted, no stated cut-off is given here; in the data, active means inhibition above about 19%; inactive means the rest.

SMILES	ABHD4 inh	rCAG binder	SIAE primary	PRMT1 FP inh	TCR CD3 inh	HTRA1 inhibitor	BSA TAMRA ctr	TCR-CD3 conf	others
Nc1ccn([C@@H]2O[C@H](C(=O)N[C@H](Cc3ccccc3)C(=O)N3CCSC3)[C@@H](O)[C@H]2O)c(=O)n1	n	n	n	n	n	x	x	x
C/C=C(/C)C(=O)Nc1cccc(C2=NOC3(C2)C[C@@H](C(N)=O)N(C(=O)c2ccc(OC)cc2)C3)c1 (stereo partly drawn)	n	n	n	n	38	n	n	n
COc1ccc(CC(=O)NNC(=S)NC(=O)c2cccnc2)cc1	n	n	n	n	26	n	n	n
CC1=CN2C(=N)/C(=C/c3ccc([N+](=O)[O-])o3)C(=O)N=C2S1	n	53	n	n	72	n	n	n	rCAG binder conf=n;dCAG dye counter=15
CCOC(=O)CNC(=O)CSc1nc2ccccc2c(=O)n1-c1ccc(Cl)cc1	n	n	n	n	x	x	x	x
COc1ccc(C2N(C(=O)c3ccccc3)CCN2C(=O)c2ccccc2)cc1	n	n	n	n	n	n	x	x
COc1ccc(C#CCN(Cc2ccc(OC)cc2OC)C(N)=NC(=O)CCc2ccccc2)cc1	n	n	n	n	x	x	x	x
COc1ccc(-c2cc(-c3nnc4sc(Cc5cccs5)nn34)[nH]n2)cc1	n	n	n	n	x	x	x	x
O=C(Nc1ccc(Cl)cc1)Nc1ccc(Cl)c(Cl)c1	n	n	n	n	22	x	n	19
O=S(=O)(c1ccc2nc(-c3ccccc3)[nH]c2c1)N1CCN(c2cccc(Cl)c2)CC1	n	n	n	n	68	n	27	45
C[C@H](CO)N1C[C@H](C)[C@@H](CN(C)S(=O)(=O)c2ccccc2)Oc2ccc(NC(=O)Nc3ccc(C(F)(F)F)cc3)cc2C1=O	n	n	n	n	28	n	n	n
C=CCn1c(-c2ccco2)n[nH]c1=S	n	n	n	n	54	n	n	n
Cn1c(=O)c(C(=O)NNC(=O)c2ccccc2F)c(O)c2ccccc21	n	n	n	n	33	n	n	28
O=C(CCc1ccccc1)N[C@H]1[C@@H](OC(=O)c2cnccn2)CCC[C@@]12C(=O)N(Cc1ccccc1)c1ccccc12	n	n	n	n	x	x	x	x
CC1(c2nnnn2-c2ccc3ccccc3c2)CSCC(=O)N1C1CC1 (stereo not drawn)	n	n	n	n	x	x	x	x
N#Cc1ccccc1N1CCN(S(=O)(=O)c2ccc3c(c2)CCC(=O)N3)CC1	n	n	n	n	x	x	x	x
CC(OC(=O)c1ccc(NC(=O)CC#N)cc1)C(=O)Nc1nc(-c2ccccc2)cs1 (stereo not drawn)	n	n	n	n	35	n	n	n
COc1ccc(CN(CCN2CCOCC2)C(=O)c2cc(F)ccc2C)cc1OC	n	n	n	n	x	x	x	x
CS(=O)(=O)N[C@@H]1C[C@@H]2O[C@H](CO)CC[C@@H]2O[C@@H]1CCc1ccc(/C=C/c2ccccc2)cc1	n	n	n	n	x	x	x	x
CC1NC(=O)c2ccccc2-n2c1nc1cc(F)ccc1c2=O (stereo not drawn)	n	n	n	n	n	x	x	x
CCc1c(C)sc(NC(=O)OC)c1C(=O)N1CCCCC1	n	n	n	n	19	n	n	n
CCCc1cn(-c2ccc3c(c2)[C@@]2(CC(=O)N(C)C2c2ccccc2)C(=O)N3CC(C)C)nn1 (stereo partly drawn)	n	n	n	n	x	x	x	x
COCCNc1oc(-c2ccc(Cl)cc2)nc1C#N	n	n	n	n	19	n	n	n
c1ccc(-c2sc3ccccc3c2-c2ccc(OCCN3CCCCC3)cc2)cc1	n	n	n	n	n	n	x	x
O=C(/C=C\c1ccco1)NC(=S)Nc1ccccc1O	n	n	n	n	n	n	x	x
SMILES	ABHD4 inh	rCAG binder	SIAE primary	PRMT1 FP inh	TCR CD3 inh	HTRA1 inhibitor	BSA TAMRA ctr	TCR-CD3 conf	others
Cc1ccc(S(=O)(=O)N/N=C/c2ccccc2O)cc1	n	n	n	n	n	n	x	x
Cc1cc2cc(CNC(=O)c3cccc([N+](=O)[O-])c3)ccc2n1C	n	n	n	n	26	n	n	n
O=C(NCc1ccccc1F)C1CC(=O)N(Cc2ccco2)C1 (stereo not drawn)	n	n	n	n	42	n	n	n
CN1C2=N[C@H](c3ccccc3)CC(=O)N2/C(=C\c2ccccc2)C1Cc1ccccc1 (stereo partly drawn)	n	n	n	n	x	x	x	x
Cc1ccc(S(=O)(=O)Cc2ccc(C(=O)N3CCN(c4cccc(C)c4C)CC3)o2)cc1	n	n	n	n	n	n	x	x
O=C1CCN(Cc2ccccc2)CCN1[C@H](CO)Cc1ccccc1	n	n	n	n	n	n	x	x
CCOc1ccc(C(=O)CCC(=O)NNC(=O)c2ccccc2O)cc1	n	n	n	n	29	n	n	26
C[C@H]1COc2cccc(N3CCCC3)c2S(=O)(=O)N1C	n	n	n	n	x	x	x	x
COc1ccc(C(=O)Nc2nnc(CC(=O)N/N=C/c3ccc(O)cc3O)s2)cc1	n	n	n	n	23	n	n	35
COc1ccc(C(=O)NNC(=O)COc2ccc(Cl)cc2)c(OC)c1	n	n	n	n	25	n	n	24
S=c1[nH]nc(-c2n[nH]c3c2CCC3)n1/N=C/C=C/c1ccco1	n	n	n	n	27	x	n	n
COC(=O)[C@]12C[C@H](CC(=O)NCc3cccc(C(F)(F)F)c3)C(=O)N(Cc3ccc(Cl)cc3Cl)C1=C[C@H](COCc1ccccc1)O[C@@H]2C	n	n	n	n	x	x	x	x
COc1c(-c2ccc(O)cc2)oc2cc(O)cc(O)c2c1=O	n	n	n	n	32	n	n	n
O=C(NNC(=S)NC(=O)c1cccnc1)c1ccccc1	n	n	n	n	n	n	x	x
CCOc1ccc(CCNC(=O)c2cc3sccc3n2CC)cc1OC	n	n	n	n	x	x	x	x
Cc1cc(=O)oc2c(CN3CCC(C)CC3)c(O)c(Cl)cc12	n	n	26	n	25	n	33	35
O=c1c2ccccc2c(-c2cccc(C(F)(F)F)c2)nn1-c1ccccc1	n	n	n	n	n	n	x	x
CC(=O)Nc1nc(-c2ccc(Br)s2)cs1	n	n	n	n	n	n	x	x
O=[N+]([O-])c1cccc(C(=S)N2CCN(c3ccccc3F)CC2)c1	n	n	n	n	n	n	x	x
Cc1cc(NS(=O)(=O)c2ccc(NC(=S)NC(=O)c3cccnc3)cc2)no1	n	n	n	n	46	n	n	n
O=C(N/N=C/c1cc(Cl)cc([N+](=O)[O-])c1O)c1cccc(S(=O)(=O)N2CCOCC2)c1	n	68	n	n	41	n	n	58	rCAG binder conf=56;dCAG dye counter=20
COc1cccc(N2CCN(C(=O)CCn3nnc4ccccc43)CC2)c1	n	n	n	n	x	x	x	x
